PKD1 inh = inhibitors of human PKD1 kinase, biochemical, fluorescence polarization | 200,000 tested, 0.056% active | Serine/threonine-protein kinase D1 (Homo sapiens), Q15139 | PKD1 kinase fluorescence polarization assay | AID 797, 2007 | inhibition, % (no concentration beside the values)
Target sequence (Q15139 whole entry, looked up): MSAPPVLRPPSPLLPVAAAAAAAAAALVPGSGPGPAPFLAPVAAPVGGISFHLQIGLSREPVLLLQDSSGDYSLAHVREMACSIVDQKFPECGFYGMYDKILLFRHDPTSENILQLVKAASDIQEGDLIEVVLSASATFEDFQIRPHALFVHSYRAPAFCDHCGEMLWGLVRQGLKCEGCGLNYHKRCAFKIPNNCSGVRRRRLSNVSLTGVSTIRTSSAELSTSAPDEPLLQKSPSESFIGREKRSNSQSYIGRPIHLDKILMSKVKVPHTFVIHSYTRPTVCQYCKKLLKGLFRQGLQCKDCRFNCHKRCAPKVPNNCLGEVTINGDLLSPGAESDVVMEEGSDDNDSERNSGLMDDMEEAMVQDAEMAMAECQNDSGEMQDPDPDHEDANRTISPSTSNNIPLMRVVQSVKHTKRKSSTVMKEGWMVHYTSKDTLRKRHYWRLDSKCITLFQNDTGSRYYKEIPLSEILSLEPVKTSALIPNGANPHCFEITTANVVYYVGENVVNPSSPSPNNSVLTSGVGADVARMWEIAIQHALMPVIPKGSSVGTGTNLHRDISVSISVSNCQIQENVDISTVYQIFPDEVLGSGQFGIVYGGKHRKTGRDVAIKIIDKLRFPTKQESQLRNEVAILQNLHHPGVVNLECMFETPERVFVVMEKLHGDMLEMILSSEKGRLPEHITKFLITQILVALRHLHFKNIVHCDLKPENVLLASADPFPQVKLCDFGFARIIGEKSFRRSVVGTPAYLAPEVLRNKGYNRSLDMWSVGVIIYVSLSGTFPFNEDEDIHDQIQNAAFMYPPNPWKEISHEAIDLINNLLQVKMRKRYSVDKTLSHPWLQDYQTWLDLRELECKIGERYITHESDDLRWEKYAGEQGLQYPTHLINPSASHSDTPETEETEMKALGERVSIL
ABCB1 inh = ABCB1 efflux pump inhibitors, primary screen, cell-based, multiplex, flow cytometry, ABCG2 counter-screen; 190,000 tested, 0.067% active; AID 1326, 2008; ATP-dependent translocase ABCB1 (Homo sapiens), P08183; CCRF-Adr cells, JC-1 efflux; inhibition, % at 6.6 µM; in the data active means inhibition above about 40%;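 further: 0% = vehicle and 100% = reference inhibitor; higher value means more JC-1 retained so stronger ABCB1 efflux block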
ABCG2 inh = ABCG2 efflux pump inhibitors, primary screen, multiplex with ABCB1, IgMXP3 cells, flow cytometry. JC-1 efflux. inhibition, % at 6.6 µM. 190,000 tested, 0.1% active;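 active means inhibition above 80%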;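 further: 0% = DMSO and 100% = nicardipine control wells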
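test system = two drug-resistant human cell lines, ABCG2 and ABCB1 | amount = 3 million cells/mL final, two lines in 1:1 ratio | reagent = JC-1 transporter substrate | doses = one concentration, 6.6 µM final | incubation = 10 min at 25 °C | signal = flow cytometric JC-1 green MFI at 530 nm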
GSH fluor = compound fluorescence on glutathione beads, profiling panel, artefact control, biophysical, 488/530 nm, flow cytometry | GSH beads flow cytometry, compound fluorescence 488/530 nm; hits give high values | 190,000 tested, 0.25% active | fluorescence (KMESF) at 10 µM; in the data active means fluorescence above about 89;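 further: glutathione beads carrying GST-tagged Bcl family fusion proteins plus one bare bead set; values are compound well signal with DMSO vehicle wells as background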
L major viab = Leishmania major promastigote growth inhibition, primary screen; Leishmania major promastigotes, resazurin fluorescence viability; inhibition, % at 10 µM; 200,000 tested, 9% active;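 further: promastigotes grown with compound for 44 hours at 28 °C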
Avidin fluor = green autofluorescence of compounds with avidin beads – biophysical, 488/530 nm, flow cytometry, artefact control, profiling panel; compound fluorescence 488/530 nm; hits give high values; fluorescence (KMESF) at 10 µM; 220,000 tested, 0.38% active; in the data active means fluorescence above about 47
* marks the source's active call; other numbers are inactive results; . = no result given. The sample as a whole holds a higher share of hits than the screen did. Unless noted, no stated cut-off is given here; in the data, active means inhibition above about 50%; inactive means the rest.

SMILES	PKD1 inh	ABCB1 inh	ABCG2 inh	GSH fluor	L major viab	Avidin fluor
COc1cc(/C=C(\C#N)c2nc3ccccc3[nH]2)ccc1OC(=O)c1ccco1	19	-1	-7	11	13	4
O=C(Nc1ccc(Cl)c(C(F)(F)F)c1)NC1CC2CCCC(C1)N2Cc1ccccc1 (stereo not given)	-1	2	6	12	100*	16
CNC(=O)/C(C#N)=C/c1cc(C)n(-c2ccc(N3CCOCC3)cc2)c1C	.	.	.	.	.	114*
Cc1ccccc1NC(=S)NC(NC(=O)c1ccccc1C)C(Cl)(Cl)Cl (stereo not given)	-6	0	0	29	18	16
Cc1ccc(-c2cc(C(F)(F)F)n3nc(C(=O)Nc4ccon4)cc3n2)cc1C	.	.	.	.	.	9
Cc1cc(N2CCCCC2)nc2ccc(NC(=O)c3ccc(Br)o3)cc12	2	0	0	36	94*	6
Cc1ccc(C)c(/C(O)=C2\C(=O)C(=O)N(Cc3cccnc3)C2c2cccnc2)c1 (stereo not given)	-7	0	0	18	-5	49*
O=c1[nH]c2c(s1)C=Nc1ccccc1N2	-4	-1	-5	26	-5	9
C=CCc1cc(Cl)ccc1OCCCNC(C)C	0	0	-1	19	100*	9
COc1ccc(-c2csc(Cc3nnc4n3CCCCC4)n2)cc1OC	9	0	2	38	60*	5
CCN(CC)S(=O)(=O)c1ccc(Cl)c(C(=O)NCc2ccco2)c1	-5	0	0	18	-5	11
CC1CCCC(NC(=O)CSc2ccc(F)cc2)C1C (stereo not given)	-3	0	0	12	-2	23
O=S(=O)(c1ccc(OCC(O)CN2CCc3ccccc3C2)cc1)N1CCOCC1 (stereo not given)	-11	0	1	29	62*	9
COc1ccc(N2CCN(CCCNC(=O)CC3Oc4ccc(C)cc4NC3=O)CC2)cc1 (stereo not given)	-3	0	1	14	-2	21
Cc1ccc(-c2nc(-c3nccc4ccccc34)oc2-c2ccccc2)cc1	.	.	.	.	.	8
COC(=O)c1ccccc1NC(=S)N(Cc1ccc2c(c1)OCO2)Cc1cc2cc(C)ccc2[nH]c1=O	2	.	.	9	99*	12
O=C1CC(SC2=NCCS2)C(=O)N1c1cccc(Cl)c1Cl (stereo not given)	4	0	3	12	-5	7
CCOc1ccc(-c2c[n+]3c(n2-c2ccccc2)CCCCC3)cc1	-4	1	7	9	100*	6
COc1cccc2c1C(=O)c1c(O)c3c(c(O)c1C2=O)C[C@@](O)(C(C)=O)C[C@@H]3O[C@H]1C[C@H](N)[C@H](O)[C@H](C)O1	35	3	28	19	100*	11
c1ccc(COc2ccc(OCCCCN3CCCC3)cc2)cc1	5	2	2	15	92*	23
CC(O)CNc1nc2ccccc2n1-c1ncnc2sc3c(c12)CCC3 (stereo not given)	-1	2	7	7	74*	14
COc1ccccc1NC(=S)N(Cc1cccnc1)Cc1ccccc1Cl	-3	0	-1	11	77*	4
Cc1nc(Nc2ccc(S(=O)(=O)N3CCCCC3C)cc2)c2nnn(Cc3ccccc3)c2n1 (stereo not given)	-9	2	8	7	90*	3
Cc1cccc2cc(CN(Cc3nnnn3Cc3ccco3)C3CCCC3)c3nnnn3c12	-3	9	51	26	59*	36
COc1coc(C(O)C[N+](=O)[O-])cc1=O (stereo not given)	-7	1	4	17	-6	3
SMILES	PKD1 inh	ABCB1 inh	ABCG2 inh	GSH fluor	L major viab	Avidin fluor
CN(C)c1cc(Cl)c2nonc2c1N	.	.	.	.	.	7
O=C(COC(=O)c1ccc([N+](=O)[O-])s1)Nc1ccccc1	-5	1	15	9	38	15
Oc1ccccc1CNc1nc2ccccc2n1CCN1CCCCC1	11	-1	-1	20	24	7
CCc1ccc(NC(=S)NC2CCN(Cc3ccccc3)CC2)cc1	-9	1	0	9	96*	3
Cc1cc(C(=O)Nc2ccc3c(c2)OCCO3)c2ccccc2n1	-5	1	31	10	-2	10
CC(C)CCN1CCN(CC(c2ccccc2)c2ccccc2)CC1CCO (stereo not given)	0	2	2	10	91*	9
Clc1ccc(SCCN2CCNCC2)cc1	-3	0	1	10	100*	11
Cc1ccc(Cl)cc1NC(=S)N(CCCN1CCN(C)CC1)Cc1cccs1	-5	3	4	10	54*	12
CC[C@@H]1C=C(C)C[C@H](C)C[C@H](OC)[C@H]2O[C@@](O)(C(=O)C(=O)N3CCCC[C@H]3C(=O)O[C@H](/C(C)=C/[C@@H]3CC[C@@H](O)[C@H](OC)C3)[C@H](C)[C@@H](O)CC1=O)[C@H](C)C[C@@H]2OC	-9	0	3	17	90*	4
Cc1cc(C)n(CCNC(=O)CC2C(=O)NCCN2CC2CCCCC2)n1 (stereo not given)	-5	1	1	9	-7	9
O=C(NCC(c1cccnc1)N1CCOCC1)c1cccc(Cl)c1 (stereo not given)	-5	0	3	11	32	16
O=C(CSc1ccccc1)Nc1ccc(S(=O)(=O)Nc2ncccn2)cc1	-3	0	1	15	-8	24
COc1ccc(C(=O)N/C(=C\c2ccco2)C(=O)OCc2ccco2)cc1	.	.	.	.	.	8
Cc1cc(Br)c2c(c1)C(O)(N1CCCCC1C)C(=O)N2 (stereo not given)	-4	0	2	14	1	4
CSC1=NC(C)(C)C=C(/C=C/c2c(Cl)cccc2Cl)N1	-5	0	0	8	58*	25
Cc1ccccc1NC(=O)C[n+]1cc(-c2ccccc2)n2c1CCC2	.	.	.	.	.	5
OCCN1CCN(CCCN2c3ccccc3Sc3ccc(Cl)cc32)CC1	-6	0	3	21	96*	7
COc1ccc2nc(N3CCCC(C(=O)NCCCN4CCN(C)CC4)C3)sc2c1 (stereo not given)	-12	0	1	19	64*	30
COc1ccc(-c2cnc(SCC(=O)Nc3cc(C)on3)n2Cc2ccco2)cc1	-14	1	2	17	2	36
CCN(CC)S(=O)(=O)c1cccc(C(=O)N/N=C2\CCCC(=O)C2)c1	.	.	.	.	.	2

High-throughput results (PubChem BioAssay)
